Data set [1] in a line: melting temperature; fluorescence melt of hairpins on a sequencing array, two-state fit, raised by 9.35 °C to match UV melts. The following applies: sodium 0.088 M. In outline:
(§1)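 Melting temperature and folding enthalpy were obtained by bootstrapped two-state fitting. Fits used Cy3 fluorescence of library hairpins with annealed Cy3 and quencher oligos on a sequenced MiSeq flow cell, imaged in 50 mM Na-HEPES pH 8.0, 25 mM NaCl in 2.5 °C steps up to 60 °C and normalised to pre-quench Cy3 and control constructs. Four replicates were combined by inverse-variance weighting, and fitted temperatures were raised by 9.35 °C to match UV melts.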

Data set [2] can be described thus: folding enthalpy; higher = less favourable; fluorescence melt of hairpins on a sequencing array, two-state fit. The following applies: sodium 0.088 M. The procedure, abridged: as §1

In the case of GATCGTTTTAACGATC ((((((....)))))), in data set [1], the Tm is 60.8 °C. In addition, the folding enthalpy in data set [2] is -42.2 kcal/mol.
Consider GATCTAAAATTAGATC ((((((....)))))), for which, in data set [1], the Tm amounted to 35.7 °C. Moreover, in data set [2], the folding enthalpy was -29.9 kcal/mol.
As for GATCTAAAGCTAGATC ((((((....)))))), in data set [1], the Tm was determined as 35.4 °C. Besides, the folding enthalpy in data set [2] is -18.3 kcal/mol.
The like results for GATCTAAATATAGATC ((((((....)))))) were, in that order, 35.7 °C and -25.9 kcal/mol.
GATCTAAATTTAGATC ((((((....)))))): the Tm in data set [1] amounted to 44.3 °C. Besides, the folding enthalpy in data set [2] was -32.3 kcal/mol.
The like results for GATCTAACGGTAGATC ((((((....)))))) were, in that order, 40.5 °C and -38.4 kcal/mol.
Take GATCTAACTATAGATC ((((((....)))))): the Tm in data set [1] was determined as 37.5 °C. Besides, the folding enthalpy in data set [2] was -29.3 kcal/mol.
On to GATCTAACTTAGATC ((((((...)))))), for which the Tm in data set [1] amounted to 37.3 °C. For the same sequence, the folding enthalpy in data set [2] is -29.3 kcal/mol.
Taken in the same sequence, the figures for GATCTAAGAGTAGATC ((((((....)))))) were 37.1 °C and -14.9 kcal/mol.
Taken in the same sequence, the figures for GATCTAAGGGTAGATC ((((((....)))))) were 35.3 °C and -25.1 kcal/mol.
Regarding GATCTAATAATAGATC ((((((....)))))), in data set [1], the Tm turned out to be 35.5 °C. The folding enthalpy in data set [2] was -22 kcal/mol.
Consider GATCTAATAGTAGATC ((((((....)))))), for which, in data set [1], the Tm is 33.7 °C. Also, the folding enthalpy in data set [2] is -29.4 kcal/mol.
Taken in the same sequence, the figures for GATCTAATATTAGATC ((((((....)))))) were 43.2 °C and -40.3 kcal/mol.
The like results for GATCTAATGATAGATC ((((((....)))))) were, in that order, 36.2 °C and -20.4 kcal/mol.
The like results for GATCTAATGCTAGATC ((((((....)))))) were, in that order, 36.5 °C and -29.5 kcal/mol.
Turning to GATCTAATTGTAGATC ((((((....)))))), the Tm in data set [1] was 38.8 °C. In data set [2], the folding enthalpy is -33 kcal/mol.
Taken in the same sequence, the figures for GATCTACAATAGATC ((((((...)))))) were 36.7 °C and -18.8 kcal/mol.
The like results for GATCTACAGATAGATC ((((((....)))))) were, in that order, 37.3 °C and -26.6 kcal/mol.
Taken in the same sequence, the figures for GATCTACCATTAGATC ((((((....)))))) were 37.9 °C and -33.2 kcal/mol.
Take GATCTACCTATAGATC ((((((....)))))): the Tm in data set [1] came to 40.5 °C. For the same sequence, the folding enthalpy in data set [2] is -35 kcal/mol.
The like results for GATCTACCTGTAGATC ((((((....)))))) were, in that order, 52.8 °C and -39.4 kcal/mol.
The like results for GATCTACCTTAGATC ((((((...)))))) were, in that order, 39.1 °C and -32 kcal/mol.
The like results for GATCTACGAATAGATC ((((((....)))))) were, in that order, 36.4 °C and -24 kcal/mol.
Regarding GATCTACGATAGATC ((((((...)))))), the Tm in data set [1] turned out to be 35.4 °C. In addition, in data set [2], the folding enthalpy was -19.9 kcal/mol.
The like results for GATCTACGATTAGATC ((((((....)))))) were, in that order, 34.9 °C and -27.4 kcal/mol.
Taken in the same sequence, the figures for GATCTACGCCTAGATC ((((((....)))))) were 42.6 °C and -33.8 kcal/mol.
The like results for GATCTACGCTTAGATC ((((((....)))))) were, in that order, 43.4 °C and -35.4 kcal/mol.
Turning to GATCTACGGATAGATC ((((((....)))))), in data set [1], the Tm was 37.8 °C. In addition, the folding enthalpy in data set [2] is -23.4 kcal/mol.
The like results for GATCTACTAATAGATC ((((((....)))))) were, in that order, 38.9 °C and -27.3 kcal/mol.
Taken in the same sequence, the figures for GATCTACTATAGATC ((((((...)))))) were 40.5 °C and -25.1 kcal/mol.
Consider GATCTACTCGTAGATC ((((((....)))))), for which the Tm in data set [1] was 53.8 °C. Besides, in data set [2], the folding enthalpy is -50.1 kcal/mol.
